This is an account of results in PMC11584596 (IDCases, 2024).

In data set [1] the test system is methicillin-resistant Staphylococcus epidermidis (MRSE). Kind of data set: Antimicrobial susceptibility. Format: cell-based. As to conditions: for MIC: Staphylococcus epidermidis, MRSE; for MIC^1: MRSE isolate from sample 1 of periprosthetic fluid at diagnosis; for MIC^2: MRSE isolate from sample 2 of periprosthetic fluid at diagnosis. The essentials: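 Two MRSE isolates, each recovered from a separate sample of periprosthetic fluid taken by sterile drainage at diagnosis. A susceptibility profile was recorded for each isolate.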

The test system of data set [2] is shoulder PJI caused by methicillin-resistant Staphylococcus epidermidis (MRSE). The data set is described as follows: Clinical course of shoulder prosthetic joint infection under oritavancin. Format: in vivo, human (patient). As to conditions: ten sequential doses of 1200 mg over 28 weeks; single patient.
The next data set concerns Gram-positive infections. As to conditions: 30 of 32 patients who received at least two doses of oritavancin; cited from earlier work.

By MIC is commonly meant the lowest concentration that inhibits growth of the organism.

≈ marks a conversion by molar mass, not a printed value. Read-outs that look alike come from different tables or passages of the source.

Take `CC(=O)NC[C@H]1CN(c2ccc(N3CCOCC3)c(F)c2)C(=O)O1` [Linezolid]: the values for the MIC in data set [1] (read-out: MIC^1) and in data set [1] (read-out: MIC^2) were 1 µg/mL (≈ 2.96 µM) and 2 µg/mL (≈ 5.93 µM), respectively.
Regarding `CN(C)c1cc(NC(=O)CNC(C)(C)C)c(O)c2c1C[C@H]1C[C@H]3[C@H](N(C)C)C(O)=C(C(N)=O)C(=O)[C@@]3(O)C(O)=C1C2=O` [Tigeciclin], in data set [1], the “MIC^1” value is ≤ 0.25 µg/mL and the “MIC^2” value was 0.25 µg/mL (≈ 0.427 µM).
Take `CO[C@H]1/C=C/O[C@@]2(C)Oc3c(C)c(O)c4c(O)c(c(/C=N/N5CCN(C)CC5)c(O)c4c3C2=O)NC(=O)/C(C)=C\C=C\[C@H](C)[C@H](O)[C@@H](C)[C@@H](O)[C@@H](C)[C@H](OC(C)=O)[C@@H]1C` [Rifampin]: the results for the minimal inhibitory concentration (MIC) in data set [1] (read-out: MIC^1) and in data set [1] (read-out: MIC^2) were > 1 µg/mL and > 2 µg/mL, respectively.
For the compound `COc1c(N2C[C@@H]3CCCN[C@@H]3C2)c(F)cc2c(=O)c(C(=O)O)cn(C3CC3)c12` [Moxifloxacin], the MIC in data set [1] (read-out: MIC^1) is > 1 µg/mL.
For the compound `CC[C@H]1OC(=O)[C@H](C)[C@@H](O[C@H]2C[C@@](C)(OC)[C@@H](O)[C@H](C)O2)[C@H](C)[C@@H](O[C@@H]2O[C@H](C)C[C@H](N(C)C)[C@H]2O)[C@](C)(O)C[C@@H](C)C(=O)[C@H](C)[C@@H](O)[C@]1(C)O` [Eritromicin], in data set [1], the “MIC^1” value was ≤ 0.25 µg/mL and the “MIC^2” value is 1 µg/mL (≈ 1.36 µM).
Consider `C[C@@H]1O[C@@H]1P(=O)(O)O` [Fosfomicin c/G6P, Fosfomicin], for which, in data set [1], the “MIC^1” value was ≤ 16 µg/mL.
On to Vancomicin, for which, in data set [1], the “MIC^1” value came out at 2 µg/mL and the “MIC^2” value is ≤ 0.5 µg/mL.
For the compound `CC1(C)S[C@@H]2[C@H](NC(=O)[C@H](N)c3ccccc3)C(=O)N2[C@H]1C(=O)O` [Ampicillin], in data set [1] (read-out: MIC^1), the minimal inhibitory concentration (MIC) was > 2 µg/mL.
As for `CC(=O)O[C@H]1C[C@@]2(C)[C@@H](C[C@@H](O)[C@H]3[C@@]4(C)CC[C@@H](O)[C@@H](C)[C@@H]4CC[C@@]32C)/C1=C(\CCC=C(C)C)C(=O)O` [Fusidic Acid], the MIC in data set [1] (read-out: MIC^1) was > 8 µg/mL; in data set [1] (read-out: MIC^2), 16 µg/mL (≈ 31 µM).
In the case of `CNC(C)C1CCC(N)C(OC2C(N)CC(N)C(OC3OCC(C)(O)C(NC)C3O)C2O)O1` (centres unmarked) [Gentamicin], the MIC in data set [1] (read-out: MIC^1) is ≤ 1 µg/mL; in data set [1] (read-out: MIC^2), ≤ 0.5 µg/mL.
As to Teicoplanin, in data set [1], the “MIC^1” value is < 2 µg/mL.
Turning to `CN(C)[C@@H]1C(O)=C(C(N)=O)C(=O)[C@@]2(O)C(O)=C3C(=O)c4c(O)cccc4[C@@](C)(O)[C@H]3C[C@@H]12` [Tetraciclin], in data set [1], the “MIC^1” value is 1 µg/mL (≈ 2.25 µM) and the “MIC^2” value stood at 2 µg/mL (≈ 4.5 µM).
Consider `CN[C@H](CC(C)C)C(=O)N[C@H]1C(=O)N[C@@H](CC(N)=O)C(=O)N[C@H]2C(=O)N[C@H]3C(=O)N[C@H](C(=O)N[C@H](C(=O)O)c4cc(O)cc(O)c4-c4cc3ccc4O)[C@H](O[C@H]3C[C@](C)(N)[C@@H](O)[C@H](C)O3)c3ccc(c(Cl)c3)Oc3cc2cc(c3O[C@@H]2O[C@H](CO)[C@@H](O)[C@H](O)[C@H]2O[C@H]2C[C@](C)(NCc3ccc(-c4ccc(Cl)cc4)cc3)[C@@H](O)[C@H](C)O2)Oc2ccc(cc2Cl)[C@H]1O` [Oritavancin], for which, in data set [2], the side effects entry was “no side effects reported”. For the same compound, the clinical success with Gram-positive infections is 93.8%.
For `O=C(O)c1cn(C2CC2)c2cc(N3CCNCC3)c(F)cc2c1=O` [Ciprofloxacin], the minimal inhibitory concentration (MIC) in data set [1] (read-out: MIC^1) and in data set [1] (read-out: MIC^2) was > 4 µg/mL throughout.
As to Daptomicin, in data set [1], the “MIC^2” value was determined as 0.25 µg/mL.
Turning to `CCC[C@@H]1C[C@@H](C(=O)N[C@@H]([C@H]2O[C@H](SC)[C@H](O)[C@@H](O)[C@H]2O)[C@H](C)Cl)N(C)C1` [Clindamicin], the minimal inhibitory concentration (MIC) in data set [1] (read-out: MIC^1) was ≤ 0.25 µg/mL; in data set [1] (read-out: MIC^2), 0.25 µg/mL (≈ 0.588 µM).
The like results for `Cc1onc(-c2ccccc2)c1C(=O)N[C@@H]1C(=O)N2[C@@H]1SC(C)(C)[C@@H]2C(=O)O` [Oxacillin] were, in that order, > 2 µg/mL and > 2 µg/mL.
